Test results: ChEMBL document CHEMBL4177676, “Discovery of new antimalarial agents: Second-generation dual inhibitors against FP-2 and PfDHFR via fragments assembely” (Bioorg Med Chem, 2017)
Where a name gives a salt, the structure may show the parent alone. Calls of active or inactive are those of the source. No cut-off for these calls is given here.

Key:
[1] = target: T1, Falcipain 2 (Plasmodium falciparum) (UniProt Q9N6S8); test: Inhibition of Plasmodium falciparum FP2 at 10 uM using Z-Leu-Arg-AMC as substrate preincubated for 30 min followed by substrate addition measured after 30 mins by spectrofluorimetric method
T1 sequence (whole entry): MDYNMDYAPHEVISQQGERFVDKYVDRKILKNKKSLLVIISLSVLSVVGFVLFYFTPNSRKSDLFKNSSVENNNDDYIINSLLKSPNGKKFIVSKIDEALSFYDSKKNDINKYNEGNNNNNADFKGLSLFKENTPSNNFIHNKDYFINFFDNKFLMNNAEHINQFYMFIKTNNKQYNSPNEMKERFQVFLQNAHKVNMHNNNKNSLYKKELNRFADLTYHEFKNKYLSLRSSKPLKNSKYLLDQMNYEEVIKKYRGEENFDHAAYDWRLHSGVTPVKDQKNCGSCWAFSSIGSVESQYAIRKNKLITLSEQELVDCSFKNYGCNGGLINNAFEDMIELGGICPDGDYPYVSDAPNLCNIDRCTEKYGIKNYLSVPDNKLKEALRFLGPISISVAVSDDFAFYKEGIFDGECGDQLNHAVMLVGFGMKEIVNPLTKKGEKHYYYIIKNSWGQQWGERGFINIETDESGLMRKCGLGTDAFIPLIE
In short: (§1)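 FP-2 (30 nM) was preincubated 30 min at room temperature with compound in 100 mM sodium acetate, 10 mM DTT, pH 5.5, with DMSO at most 1%. The fluorescence increase was then monitored for 30 min at room temperature. Percent inhibition was screened at 10 µM. IC50 values were fitted from percent inhibition versus concentration, using three independent experiments.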

[2] = target: Bifunctional dihydrofolate reductase-thymidylate synthase (Plasmodium falciparum K1) (UniProt P13922); test: Inhibition of Plasmodium falciparum DHFR at 10 uM using DHF as substrate preincubated for 15 mins followed DHF addition measured after 15 mins by spectrophotometric method
Sequence of Bifunctional dihydrofolate reductase-thymidylate synthase (Plasmodium falciparum K1) (P13922 whole entry, looked up): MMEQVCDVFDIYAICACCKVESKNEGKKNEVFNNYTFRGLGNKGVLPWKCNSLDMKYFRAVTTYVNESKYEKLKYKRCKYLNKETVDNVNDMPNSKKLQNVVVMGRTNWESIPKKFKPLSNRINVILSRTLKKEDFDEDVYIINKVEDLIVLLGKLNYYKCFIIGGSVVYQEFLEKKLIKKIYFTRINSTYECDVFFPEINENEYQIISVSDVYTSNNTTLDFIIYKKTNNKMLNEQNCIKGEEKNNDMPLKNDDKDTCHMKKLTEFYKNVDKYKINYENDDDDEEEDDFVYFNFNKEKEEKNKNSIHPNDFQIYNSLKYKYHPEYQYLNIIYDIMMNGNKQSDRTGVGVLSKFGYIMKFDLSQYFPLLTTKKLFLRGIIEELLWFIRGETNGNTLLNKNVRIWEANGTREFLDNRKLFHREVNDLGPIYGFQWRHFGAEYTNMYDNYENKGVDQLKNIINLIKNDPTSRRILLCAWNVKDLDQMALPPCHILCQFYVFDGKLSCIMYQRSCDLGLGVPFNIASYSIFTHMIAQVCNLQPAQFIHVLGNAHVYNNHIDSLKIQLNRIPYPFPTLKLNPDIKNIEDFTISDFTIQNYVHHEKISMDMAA
In short: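 Purified P. falciparum DHFR was preincubated 15 min on ice with compound in 100 uM NADPH, 50 mM TES pH 7.0, 1 mM EDTA, 75 mM 2-mercaptoethanol and 1 mg/mL BSA. DHF was then added to start the reaction. NADPH oxidation was followed at 340 nm, and percent inhibition was taken at 10 µM.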

Falcipain 2 [3] = target: T2, Falcipain 2 (Plasmodium falciparum, UniProt Q9N6S8); test: Inhibition of Plasmodium falciparum FP2 using Z-Leu-Arg-AMC as substrate preincubated for 30 min followed by substrate addition measured after 30 mins by spectrofluorimetric method; in short: as §1
T2 sequence (Q9N6S8 whole entry): T1 sequence (whole entry)

[4] = target: T3, Bifunctional dihydrofolate reductase-thymidylate synthase (Plasmodium falciparum K1, UniProt P13922); test: Inhibition of Plasmodium falciparum DHFR using DHF as substrate preincubated for 15 mins followed DHF addition measured after 15 mins by spectrophotometric method
T3 sequence (P13922 whole entry): as the sequence (P13922 whole entry, looked up) above
In short: (§2)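 Purified PfDHFR was preincubated with graded compound concentrations for 15 min on ice in 100 uM NADPH, 50 mM TES pH 7.0, 1 mM EDTA, 75 mM 2-mercaptoethanol and 1 mg/mL BSA. DHF was then added to start the reaction, and NADPH oxidation was followed at 340 nm. IC50 came from percent-inhibition versus concentration plots, three independent experiments.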

Plasmodium falciparum [5] = test: Antimalarial activity against mid-ring stage of multidrug-sensitive Plasmodium falciparum 3D7 infected in human O-positive erythrocytes after 72 hrs by SYBR Green I dye-based fluorescence assay; type: functional, organism-based; conditions: 3D7, 72 h
In short: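 Cultures were synchronised with 5% sorbitol to over 80% rings, and parasites at mid-ring stage (6–10 h post-invasion) were used at 1% parasitemia and 2% hematocrit. […] Growth ran 72 h at 37 °C under 5% CO₂, 5% O₂, 90% N₂. Cells were lysed in saponin/Triton X-100 buffer with 5X SYBR Green I, kept 2 h in the dark, and fluorescence was read at 485/535 nm.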

[6] = target: T3, Bifunctional dihydrofolate reductase-thymidylate synthase; test: Inhibition of Plasmodium falciparum DHFR; in short: as §2
Plasmodium berghei = test: In vivo antimalarial activity against Plasmodium berghei ANKA infected in BALB/c mouse assessed as reduction in parasitemia at 20 mg/kg, po administered daily for 4 days by Giemsa staining-based method; type: functional, organism-based
In short: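 BALB/c mice were infected with P. berghei ANKA. Starting 24 h later, they received 20 mg/kg test compound or control orally once daily for 4 days. Parasitemia was counted on Giemsa-stained blood smears every day over 10 days.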

Plasmodium falciparum [7] = test: Antimalarial activity against mid-ring stage of chloroquine-resistant Plasmodium falciparum Dd2 infected in human O-positive erythrocytes after 72 hrs by SYBR Green I dye-based fluorescence assay; type: functional, organism-based; conditions: Dd2, 72 h
In short: (§3)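 Sorbitol-synchronised (>80% ring) […] cultures were used at the mid-ring stage (6-10 h post-invasion), at 1% parasitemia and 2% hematocrit, with serial compound dilutions (Dd2 top concentration 10 µM). Incubation was 72 h at 37 °C under 5% CO₂/5% O₂/90% N₂. Cells were then lysed with saponin/Triton X-100 buffer containing 5X SYBR Green I, kept 2 h in the dark, and read at ex 485/em 535 nm.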

Plasmodium falciparum [8] = test: Antimalarial activity against mid-ring stage of Plasmodium falciparum Fab9 infected in human O-positive erythrocytes after 72 hrs by SYBR Green I dye-based fluorescence assay; type: functional, organism-based; conditions: Fab9, 72 h; in short: as §3
Plasmodium falciparum [9] = test: Antimalarial activity against mid-ring stage of Plasmodium falciparum GB4 infected in human O-positive erythrocytes after 72 hrs by SYBR Green I dye-based fluorescence assay; type: functional, organism-based; conditions: GB4, 72 h; in short: as §3
Falcipain 2 [10] = target: T2, Falcipain 2; test: Inhibition of Plasmodium falciparum FP2; in short: as §1
Plasmodium falciparum [11] = test: Antimalarial activity against mid-ring stage of multidrug-sensitive Plasmodium falciparum 3D7 infected in human O-positive erythrocytes at 20 uM after 72 hrs by SYBR Green I dye-based fluorescence assay; type: functional
Plasmodium falciparum [12] = test: Antimalarial activity against mid-ring stage of chloroquine-resistant Plasmodium falciparum Dd2 infected in human O-positive erythrocytes at 20 uM after 72 hrs by SYBR Green I dye-based fluorescence assay; type: functional

## Nc1nc(N)c2cc(NCc3ccc(CCNC(=O)C4CCCCC4)cc3)ccc2n1
[1]
  inhibition: 66.6%
[2]
  inhibition: 96%
Falcipain 2 [3]
  IC50: 7.7 µM
[4]
  IC50: 0.226 µM

## Nc1nc(N)c2cc(NCc3ccc(CCNC(=O)Cc4ccccc4)cc3)ccc2n1
[1]
  inhibition: 65%
[2]
  inhibition: 92.4%
Falcipain 2 [3]
  IC50: 7.6 µM
[4]
  IC50: 0.0701 µM
Plasmodium falciparum [5]
  IC50: 0.266 µM

## Cc1nc(N)nc(N)c1OCCCOc1cc(Cl)c(Cl)cc1Cl
[6]
  IC50: 0.229 µM

## COc1cc(OC)cc(C(=O)NCCc2ccc(CNc3ccc4nc(N)nc(N)c4c3)cc2)c1
[1]
  inhibition: 41.1%
[2]
  inhibition: 100%
[4]
  IC50: 0.0321 µM

## Nc1nc(N)c2cc(NCc3ccc(CCNC(=O)c4cccs4)cc3)ccc2n1
[1]
  inhibition: 67.6%
[2]
  inhibition: 97.4%
Falcipain 2 [3]
  IC50: 10 µM
[4]
  IC50: 0.0841 µM
Plasmodium falciparum [5]
  IC50: 0.0531 µM
Plasmodium berghei
  Activity: Active
Plasmodium falciparum [7]
  IC50: 1.2 µM
Plasmodium falciparum [8]
  IC50: 0.0142 µM
Plasmodium falciparum [9]
  IC50: 0.0234 µM

## COc1cccc(C(=O)NCCc2ccc(CNc3ccc4nc(N)nc(N)c4c3)cc2)c1
[1]
  inhibition: 52.6%
[2]
  inhibition: 96.8%
Falcipain 2 [3]
  IC50: 6.2 µM
[4]
  IC50: 0.0396 µM
Plasmodium falciparum [5]
  IC50: 0.0605 µM
Plasmodium berghei
  Activity: Active
Plasmodium falciparum [7]
  IC50: 2.2 µM

## Nc1nc(N)c2cc(NCc3ccc(CCNC(=O)c4ccco4)cc3)ccc2n1
[1]
  inhibition: 28.9%
[2]
  inhibition: 97.8%
[4]
  IC50: 0.107 µM

## Nc1nc(N)c2cc(NCc3ccc(CCNC(=O)c4ccc5c(c4)OCCO5)cc3)ccc2n1
[1]
  inhibition: 34.9%
[2]
  inhibition: 100%
[4]
  IC50: 0.0809 µM

## CC(C)C[C@H](NC(=O)[C@@H]1O[C@H]1C(=O)O)C(=O)NCCCCN=C(N)N
Falcipain 2 [3]
  IC50: 0.0572 µM

## COc1ccc(C(=O)NCCc2ccc(CNc3ccc4nc(N)nc(N)c4c3)cc2)cc1Cl
[1]
  inhibition: 37.6%
[2]
  inhibition: 51.2%

## CCc1nc(N)nc(N)c1-c1ccc(Cl)cc1 [PYRIMETHAMINE]
Plasmodium berghei
  Activity: Active
Plasmodium falciparum [7]
  IC50: > 10 µM

## Nc1nc(N)c2cc(NCc3ccc(CCNC(=O)c4ccc5c(c4)OCO5)cc3)ccc2n1
[1]
  inhibition: 59.2%
[2]
  inhibition: 100%
Falcipain 2 [3]
  IC50: 5.1 µM
[4]
  IC50: 0.0262 µM
Plasmodium falciparum [5]
  IC50: 0.0786 µM

## CCc1nnc(NC(=O)CCc2ccc(S(=O)(=O)Nc3ccc(F)cc3)cc2)s1
[1]
  inhibition: 64.7%
Falcipain 2 [10]
  IC50: 7 µM
[6]
  IC50: 6.3 µM
[2]
  inhibition: 59.2%
Falcipain 2 [3]
  IC50: 7 µM
[4]
  IC50: 6.3 µM
Plasmodium falciparum [11]
  Activity: 7.9%
Plasmodium falciparum [12]
  Activity: 6.2%

## COc1ccc(C(=O)NCCc2ccc(CNc3ccc4nc(N)nc(N)c4c3)cc2)cc1
[1]
  inhibition: 21.2%
[2]
  inhibition: 95.1%
[4]
  IC50: 0.157 µM

## Nc1nc(N)c2cc(NCc3ccc(CCNC(=O)c4ccc(F)cc4)cc3)ccc2n1
[1]
  inhibition: 52.7%
[2]
  inhibition: 96.7%
Falcipain 2 [3]
  IC50: 6.7 µM
[4]
  IC50: 0.118 µM
Plasmodium falciparum [5]
  IC50: 0.391 µM

## Nc1nc(N)c2cc(NCc3ccc(CCNC(=O)c4ccc5ccccc5c4)cc3)ccc2n1
[1]
  inhibition: 46.4%
[2]
  inhibition: 100%
[4]
  IC50: 0.0679 µM

## CC(C)(C)C1CCC(C(=O)NCCc2ccc(CNc3ccc4nc(N)nc(N)c4c3)cc2)CC1 (stereo not drawn)
[1]
  inhibition: 55.8%
[2]
  inhibition: 99.9%
Falcipain 2 [3]
  IC50: 7.4 µM
[4]
  IC50: 0.29 µM

## COc1ccc(OC)c(CNc2ccc3nc(N)nc(N)c3c2Cl)c1
[6]
  IC50: 0.00039 µM

## CC1(C)N=C(N)N=C(N)N1OCCCOc1cc(Cl)c(Cl)cc1Cl
[6]
  IC50: 0.00057 µM

## O=C(CCc1ccc(S(=O)(=O)NCCc2ccccc2)cc1)Nc1ccc2c(c1)OCCO2
Falcipain 2 [10]
  IC50: 54.2 µM
[6]
  IC50: 35.5 µM

## Nc1nc(N)c2cc(NCc3ccc(CCNC(=O)c4ccc(Cl)cc4F)cc3)ccc2n1
[1]
  inhibition: 62.4%
[2]
  inhibition: 68.2%
Falcipain 2 [3]
  IC50: 9.1 µM

## Nc1nc(N)c2cc(NCc3ccc(CCNC(=O)c4ccncc4)cc3)ccc2n1
[1]
  inhibition: 22.9%
[2]
  inhibition: 51.5%

## Nc1nc(N)c2cc(NCc3ccc(CCNC(=O)c4ccccc4F)cc3)ccc2n1
[1]
  inhibition: 44.6%
[2]
  inhibition: 100%
[4]
  IC50: 0.18 µM

## COc1ccc(C(=O)NCCc2ccc(CNc3ccc4nc(N)nc(N)c4c3)cc2)cc1OC
[1]
  inhibition: 31.3%
[2]
  inhibition: 100%
[4]
  IC50: 0.0611 µM

## C[C@@H]1CC[C@H]2[C@@H](C)C(=O)O[C@@H]3O[C@@]4(C)CC[C@@H]1[C@]32OO4 [ARTEMISININ]
Plasmodium falciparum [5]
  IC50: 0.0041 µM
Plasmodium berghei
  Activity: Active
Plasmodium falciparum [8]
  IC50: 0.0052 µM
Plasmodium falciparum [9]
  IC50: 0.0022 µM

## Nc1nc(N)c2cc(NCc3ccc(CCNC(=O)c4cccc(F)c4)cc3)ccc2n1
[1]
  inhibition: 49.8%
[2]
  inhibition: 98.5%
[4]
  IC50: 0.0506 µM

## Nc1nc(N)c2cc(NCc3ccc(CCNC(=O)CCc4ccccc4)cc3)ccc2n1
[1]
  inhibition: 55.2%
[2]
  inhibition: 98.6%
Falcipain 2 [3]
  IC50: 4.9 µM
[4]
  IC50: 0.185 µM

## CC1(C)N=C(N)N=C(N)N1c1ccc(Cl)cc1 [CHLORCYCLOGUANIL HYDROCHLORIDE]
[6]
  IC50: 0.0015 µM

## Nc1nc(N)c2cc(NCc3ccc(CCNC(=O)c4ccc([N+](=O)[O-])cc4)cc3)ccc2n1
[1]
  inhibition: 67%
[2]
  inhibition: 94.7%
Falcipain 2 [3]
  IC50: 10 µM
[4]
  IC50: 0.0556 µM
Plasmodium falciparum [5]
  IC50: 0.105 µM

## Nc1nc(N)c2cc(NCc3ccc(CCNC(=O)c4ccc(C(F)(F)F)cc4)cc3)ccc2n1
[1]
  inhibition: 21.5%
[2]
  inhibition: 96.4%
[4]
  IC50: 0.0213 µM
